Data from ChEMBL document CHEMBL1124735, “Dehydrogenase binding by tiazofurin anabolites” (J Med Chem, 1990).

Assays:
[1] = tested on: NC(=O)c1ccc[n+]([C@@H]2O[C@H](COP(=O)([O-])OP(=O)(O)OC[C@H]3O[C@@H](n4cnc5c(N)ncnc54)[C@H](O)[C@@H]3O)[C@@H](O)[C@H]2O)c1; experiment: In vitro inhibitory activity against horse liver Alcohol dehydrogenase; settings: Equus caballus
[2] = tested on: NC(=O)c1ccc[n+]([C@@H]2O[C@H](COP(=O)([O-])OP(=O)(O)OC[C@H]3O[C@@H](n4cnc5c(N)ncnc54)[C@H](O)[C@@H]3O)[C@@H](O)[C@H]2O)c1; experiment: In vitro inhibitory activity against bovine liver glutamate dehydrogenase (GDH)
[3] = tested on: NC(=O)c1ccc[n+]([C@@H]2O[C@H](COP(=O)([O-])OP(=O)(O)OC[C@H]3O[C@@H](n4cnc5c(N)ncnc54)[C@H](O)[C@@H]3O)[C@@H](O)[C@H]2O)c1; experiment: In vitro inhibitory activity against pig heart lactate dehydrogenase (LDH); settings: Sus scrofa
Method in brief: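 Pig heart enzymes (cytoplasmic MDH or LDH, from ammonium sulfate suspension) assayed in 0.05 M Tris HCl pH 9.0, with NAD as substrate; rates from NADH appearance by A340 (ε 6.22 mM⁻¹cm⁻¹) or fluorescence calibrated against NADH standards. Run at least in duplicate; kinetic constants from Lineweaver-Burk plots by linear regression.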

Glutamate dehydrogenase 1, mitochondrial (Bos taurus), P00366, sequence (P00366 whole entry): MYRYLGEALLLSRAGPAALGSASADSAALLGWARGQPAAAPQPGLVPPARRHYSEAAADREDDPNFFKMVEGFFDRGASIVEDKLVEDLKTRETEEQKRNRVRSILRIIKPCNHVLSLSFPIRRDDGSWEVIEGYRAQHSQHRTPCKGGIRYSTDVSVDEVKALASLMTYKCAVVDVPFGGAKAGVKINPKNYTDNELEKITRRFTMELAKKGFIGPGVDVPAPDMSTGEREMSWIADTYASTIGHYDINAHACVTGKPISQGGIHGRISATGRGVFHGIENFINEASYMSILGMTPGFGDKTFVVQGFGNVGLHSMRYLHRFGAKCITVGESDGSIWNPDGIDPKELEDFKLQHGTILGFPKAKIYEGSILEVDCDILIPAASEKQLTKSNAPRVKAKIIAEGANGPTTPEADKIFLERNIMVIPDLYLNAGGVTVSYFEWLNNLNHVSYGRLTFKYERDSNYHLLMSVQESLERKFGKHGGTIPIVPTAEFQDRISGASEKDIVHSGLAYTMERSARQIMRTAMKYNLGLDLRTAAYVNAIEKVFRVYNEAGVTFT
Alcohol dehydrogenase (Equus caballus), sequence (P00328 whole entry, looked up): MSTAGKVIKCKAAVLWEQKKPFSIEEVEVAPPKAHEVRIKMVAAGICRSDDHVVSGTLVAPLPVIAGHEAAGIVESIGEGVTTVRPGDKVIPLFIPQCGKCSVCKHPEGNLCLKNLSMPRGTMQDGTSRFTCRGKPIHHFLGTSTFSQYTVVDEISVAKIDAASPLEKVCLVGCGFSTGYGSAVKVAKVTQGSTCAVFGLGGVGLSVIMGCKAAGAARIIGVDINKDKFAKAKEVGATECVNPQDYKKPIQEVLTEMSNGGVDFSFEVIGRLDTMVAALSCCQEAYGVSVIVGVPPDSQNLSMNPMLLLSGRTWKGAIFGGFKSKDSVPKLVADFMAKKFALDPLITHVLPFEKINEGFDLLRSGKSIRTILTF
Alcohol dehydrogenase (Equus caballus), sequence (P00327 whole entry, looked up): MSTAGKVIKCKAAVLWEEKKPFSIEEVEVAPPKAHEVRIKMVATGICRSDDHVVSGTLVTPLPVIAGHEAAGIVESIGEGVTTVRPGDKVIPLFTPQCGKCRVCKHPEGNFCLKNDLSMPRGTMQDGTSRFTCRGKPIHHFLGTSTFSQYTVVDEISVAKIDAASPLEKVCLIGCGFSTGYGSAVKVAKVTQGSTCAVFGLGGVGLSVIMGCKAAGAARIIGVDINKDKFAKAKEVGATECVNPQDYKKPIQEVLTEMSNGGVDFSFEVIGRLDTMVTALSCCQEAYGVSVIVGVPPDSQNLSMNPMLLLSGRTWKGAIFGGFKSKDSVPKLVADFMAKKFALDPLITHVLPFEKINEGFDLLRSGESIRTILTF
L-lactate dehydrogenase B chain (Sus scrofa), P00336, sequence (P00336 whole entry): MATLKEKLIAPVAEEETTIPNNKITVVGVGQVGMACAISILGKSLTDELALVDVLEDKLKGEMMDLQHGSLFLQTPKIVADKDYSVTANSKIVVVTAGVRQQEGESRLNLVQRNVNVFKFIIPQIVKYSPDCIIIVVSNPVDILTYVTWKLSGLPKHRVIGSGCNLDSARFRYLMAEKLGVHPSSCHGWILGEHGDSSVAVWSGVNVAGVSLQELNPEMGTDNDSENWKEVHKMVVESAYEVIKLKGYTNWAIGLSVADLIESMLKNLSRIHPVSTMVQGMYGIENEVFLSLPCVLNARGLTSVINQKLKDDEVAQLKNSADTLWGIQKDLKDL

Substance: Alcohol dehydrogenase (Equus caballus) (from UniProt P00327+P00328)
- Km [1]: 22.3 µM

Substance: Glutamate dehydrogenase 1, mitochondrial (Bos taurus), P00366
- Km [2]: 20 µM

Substance: L-lactate dehydrogenase B chain (Sus scrofa), P00336
- Km [3]: 84.4 µM
